Among the data in ChEMBL document CHEMBL4118263, “Synthesis, structure-activity relationship and molecular docking studies of 3-O-flavonol glycosides as cholinesterase inhibitors” (Bioorg Med Chem, 2018) are IC50 values, retold here.

Experiment [1] addresses Acetylcholinesterase (Electrophorus electricus, UniProt O42275). The experiment in a line: Inhibition of electric eel AChE using acetylthiocholine iodide as substrate pretreated for 10 mins followed by substrate addition measured after 20 mins by Ellman's method.
Experiment [2] has as its target Cholinesterase (Equus caballus, UniProt P81908). The experiment in a line: Inhibition of horse serum BChE using butyrylthiocholine iodide as substrate pretreated for 10 mins followed by substrate addition measured after 20 mins by Ellman's method. Put shortly:
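Horse serum BChE was preincubated 10 min with test sample (20, 40, 60, 80, 100 μM). Butyrylthiocholine chloride (0.2 mM) was then added with DTNB (0.5 mM) in phosphate buffer pH 8 and incubated 20 min at 37 °C. Run in triplicate; IC50 by simple linear regression.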

Structures are written as SMILES.

Cholinesterase, sequence (P81908 whole entry): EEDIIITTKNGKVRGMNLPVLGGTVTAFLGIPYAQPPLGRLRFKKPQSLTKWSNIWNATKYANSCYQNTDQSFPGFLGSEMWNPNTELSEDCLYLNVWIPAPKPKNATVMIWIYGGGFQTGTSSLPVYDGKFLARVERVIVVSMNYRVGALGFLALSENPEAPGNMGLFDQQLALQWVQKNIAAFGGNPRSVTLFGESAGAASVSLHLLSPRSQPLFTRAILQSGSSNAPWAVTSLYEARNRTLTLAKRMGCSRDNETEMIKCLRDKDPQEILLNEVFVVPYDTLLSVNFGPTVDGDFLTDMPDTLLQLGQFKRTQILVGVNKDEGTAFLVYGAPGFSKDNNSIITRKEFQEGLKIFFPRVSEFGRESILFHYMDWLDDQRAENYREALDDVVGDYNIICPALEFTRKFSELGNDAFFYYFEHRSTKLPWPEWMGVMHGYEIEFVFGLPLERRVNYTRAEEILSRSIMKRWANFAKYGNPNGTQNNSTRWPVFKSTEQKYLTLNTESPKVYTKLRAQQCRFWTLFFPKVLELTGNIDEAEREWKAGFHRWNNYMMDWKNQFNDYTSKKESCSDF
Acetylcholinesterase, sequence (O42275 whole entry): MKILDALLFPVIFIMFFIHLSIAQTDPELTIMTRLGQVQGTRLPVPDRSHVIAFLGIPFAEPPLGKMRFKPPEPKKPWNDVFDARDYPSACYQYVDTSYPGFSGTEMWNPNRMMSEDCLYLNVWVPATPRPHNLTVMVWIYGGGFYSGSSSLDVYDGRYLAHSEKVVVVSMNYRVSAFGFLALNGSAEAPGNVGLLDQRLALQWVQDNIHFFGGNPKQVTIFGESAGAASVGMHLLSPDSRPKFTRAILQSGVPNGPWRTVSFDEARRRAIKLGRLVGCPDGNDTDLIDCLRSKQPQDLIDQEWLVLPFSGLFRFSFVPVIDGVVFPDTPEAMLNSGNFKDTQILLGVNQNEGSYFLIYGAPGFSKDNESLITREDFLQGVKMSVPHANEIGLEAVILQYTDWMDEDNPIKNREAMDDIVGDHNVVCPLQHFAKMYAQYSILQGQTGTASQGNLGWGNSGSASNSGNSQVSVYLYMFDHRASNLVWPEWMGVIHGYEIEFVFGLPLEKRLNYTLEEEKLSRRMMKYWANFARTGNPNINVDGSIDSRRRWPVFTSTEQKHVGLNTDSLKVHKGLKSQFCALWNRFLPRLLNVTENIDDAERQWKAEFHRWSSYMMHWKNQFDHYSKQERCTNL

As usually defined, the IC50 is the concentration that inhibits the measured activity by half. Turning to `COc1ccc(-c2oc3ccccc3c(=O)c2O[C@@H]2O[C@H](COC(C)=O)[C@@H](OC(C)=O)[C@H](OC(C)=O)[C@H]2OC(C)=O)cc1`, the figures for the IC50 in experiment [1] and in experiment [2] were 20.7 µM and 26 µM, respectively.

Consider `CC(=O)OC[C@H]1O[C@@H](Oc2c(-c3ccc(CC(C)C)cc3)oc3ccccc3c2=O)[C@H](OC(C)=O)[C@@H](OC(C)=O)[C@@H]1OC(C)=O`, for which the IC50 in experiment [1] came to 2.05 µM; in experiment [2], 5.42 µM.

`CC(=O)OC[C@H]1O[C@@H](Oc2c(-c3cccs3)oc3ccccc3c2=O)[C@H](OC(C)=O)[C@@H](OC(C)=O)[C@@H]1OC(C)=O`: the IC50 was 18.5 µM in experiment [1] and 25.5 µM in experiment [2].

As for `CC(=O)OC[C@H]1O[C@@H](Oc2c(-c3ccc(Br)cc3)oc3cc(C)ccc3c2=O)[C@H](OC(C)=O)[C@@H](OC(C)=O)[C@@H]1OC(C)=O`, the figures for the IC50 in experiment [1] and in experiment [2] were 22.4 µM and 30.6 µM, respectively.

Take `CC(=O)OC[C@H]1O[C@@H](Oc2c(-c3ccccc3C(=O)O)oc3ccccc3c2=O)[C@H](OC(C)=O)[C@@H](OC(C)=O)[C@@H]1OC(C)=O`: the IC50 in experiment [1] is 34 µM; in experiment [2] it was 48.4 µM.

Regarding `CC(=O)Nc1ccc(-c2oc3ccccc3c(=O)c2O[C@@H]2O[C@H](COC(C)=O)[C@@H](OC(C)=O)[C@H](OC(C)=O)[C@H]2OC(C)=O)cc1`, the IC50 in experiment [1] came out at 38.7 µM; in experiment [2], 39.7 µM.

For `CC(=O)OC[C@H]1O[C@@H](Oc2c(-c3ccc(Br)cc3)oc3ccccc3c2=O)[C@H](OC(C)=O)[C@@H](OC(C)=O)[C@@H]1OC(C)=O`, the IC50 is 10.2 µM in experiment [1] and 3.12 µM in experiment [2].

With `CC(=O)OC[C@H]1O[C@@H](Oc2c(-c3ccccc3)oc3ccccc3c2=O)[C@H](OC(C)=O)[C@@H](OC(C)=O)[C@@H]1OC(C)=O`, the IC50 in experiment [1] stood at 103 µM; in experiment [2], 45.9 µM.

Take `CC(=O)OC[C@H]1O[C@@H](Oc2c(-c3cccc4ccccc34)oc3ccccc3c2=O)[C@H](OC(C)=O)[C@@H](OC(C)=O)[C@@H]1OC(C)=O`: the IC50 stood at 36.4 µM in experiment [1] and 18.7 µM in experiment [2].

As to `CC(=O)OC[C@H]1O[C@@H](Oc2c(-c3ccc(F)cc3)oc3ccccc3c2=O)[C@H](OC(C)=O)[C@@H](OC(C)=O)[C@@H]1OC(C)=O`, the figures for the IC50 in experiment [1] and in experiment [2] were 29.2 µM and 49.8 µM, respectively.
